# The source made the active and inactive calls. The calls are words filed in the database; no cut-off is given here.
# What was measured:
# [1] = system: HepG2; test: Antiproliferative activity against human HepG2 cells assessed as inhibition of cell viability at 10 uM after 72 hrs by CCK-8 assay relative to control; assay type: functional; conditions: HepG2, 72 h
# Outline: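 Single-concentration viability screen using CCK-8. Cells were seeded at 3000/well and treated for 72 h. A450 read after 1-4 h with reagent. Percent inhibition calculated against untreated control and blank wells as (Ac−As)/(Ac−Ab)×100%.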
# [2] = system: U-937; test: Antiproliferative activity against human U937 cells assessed as inhibition of cell viability after 72 hrs by CCK-8 assay; assay type: functional, cell-based; conditions: U-937, 72 h
# Outline: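 Cells kept at 37 °C, 5% CO2 in DMEM or RPMI-1640 with 10% FBS and 1% penicillin/streptomycin, then seeded at 3000 cells/well (adherent) or 10,000 cells/well (suspension). Exposed to a range of concentrations for 72 h. CCK-8 added for 1-4 h before reading A450. […] Three independent experiments.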
# [3] = system: NCI-H1299; test: Induction of apoptosis in human H1299 cells assessed as early apoptotic cells at 0.5 uM after 48 hrs by AnnexinV-FITC/PI staining-based flow cytometric analysis (reference value: 0.248%); assay type: functional
# [4] = system: A549; test: Induction of apoptosis in human A549 cells assessed as activation of caspase 3 at 0.25 to 1 uM after 24 hrs by Western blot analysis; assay type: functional, cell-based
# Outline: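 A549 or H1299 cells exposed to the indicated concentrations for 24 h. Protein extracts then immunoblotted for apoptosis-pathway proteins (Bcl2, Bim, cleaved caspase 3).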
# [5] = system: A549; test: Downregulation of KLF4 in human A549 cells at 0.25 to 1 uM by Western blot analysis; assay type: functional, cell-based
# [6] = species on record: Homo sapiens; test: Inhibition of recombinant full-length human AURKA I31F mutant at 1 uM using LRRASLG as substrate measured after 40 mins in presence of [gamma33P]ATP by scintillation counting method relative to control
# [7] = molecular target: Calcium/calmodulin-dependent protein kinase type 1D (Homo sapiens) (UniProt Q8IU85); test: Inhibition of recombinant full-length human CaMK1delta at 1 uM using calmodulin as substrate measured after 40 mins in presence of [gamma33P]ATP by scintillation counting method relative to control
# [8] = molecular target: Mast/stem cell growth factor receptor Kit (Homo sapiens) (UniProt P10721); test: Inhibition of recombinant human cKit (544 to end residues) at 1 uM using Poly(Glu,Tyr) 4:1 as substrate measured after 40 mins in presence of [gamma33P]ATP by scintillation counting method relative to control
# Outline: (§1)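 Single-point inhibition at 1 µM was measured in the Eurofins KinaseProfiler panel. Values are the mean of two independent experiments.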
# [9] = molecular target: Eukaryotic translation initiation factor 2-alpha kinase 3 (Homo sapiens) (UniProt Q9NZJ5); test: Inhibition of recombinant human PEK (536 to end residues) at 1 uM using RSRSRSRSRSRSR as substrate measured after 40 mins in presence of [gamma33P]ATP by scintillation counting method relative to control
# [10] = species on record: Homo sapiens; test: Inhibition of recombinant full-length human pkb-alpha S478G mutant at 1 uM using GRPRTSSFAEGKK as substrate measured after 40 mins in presence of [gamma33P]ATP by scintillation counting method relative to control
# [11] = molecular target: Protein kinase C alpha type (Homo sapiens) (UniProt P17252); test: Inhibition of recombinant full-length human PKCalpha at 1 uM using histone H1 as substrate measured after 40 mins in presence of [gamma33P]ATP by scintillation counting method relative to control
# [12] = system: Mast/stem cell growth factor receptor Kit (Homo sapiens), P10721 [V654A]; test: Inhibition of recombinant human cKit (544 to end residues) V654A mutant at 1 uM using GGMEDIYFEFMGGKKK as substrate measured after 40 mins in presence of [gamma33P]ATP by scintillation counting method relative to control; outline: as §1
# [13] = molecular target: Death-associated protein kinase 2 (Homo sapiens) (UniProt Q9UIK4); test: Inhibition of recombinant full-length human DAPK2 at 1 uM using calmodulin as substrate measured after 40 mins in presence of [gamma33P]ATP by scintillation counting method relative to control
# [14] = molecular target: Dual specificity tyrosine-phosphorylation-regulated kinase 3 (Homo sapiens) (UniProt O43781); test: Inhibition of recombinant full-length human DYRK3 at 1 uM using RRRFRPASPLRGPPK as substrate measured after 40 mins in presence of [gamma33P]ATP by scintillation counting method relative to control
# [15] = molecular target: Receptor tyrosine-protein kinase erbB-4 (Homo sapiens) (UniProt Q15303); test: Inhibition of recombinant human ErbB4 (706 to 991 residues) at 1 uM using poly(Glu, Tyr) 4:1 as substrate measured after 40 mins in presence of [gamma33P]ATP by scintillation counting method relative to control
# [16] = system: Fibroblast growth factor receptor 1 (Homo sapiens), P11362 [V561M]; test: Inhibition of recombinant human FGFR1 V561M mutant (456 to 765 residues) at 1 uM using GGEEEEYFELVKKKK as substrate measured after 40 mins in presence of [gamma33P]ATP by scintillation counting method relative to control
# [17] = molecular target: Serine/threonine-protein kinase PLK1 (Homo sapiens) (UniProt P53350); test: Inhibition of full length human PLK1 at 1 uM using casein as substrate measured after 40 mins in presence of [gamma33P]ATP by scintillation counting method
# [18] = system: Receptor-type tyrosine-protein kinase FLT3 (Homo sapiens), P36888 [D835Y]; test: Inhibition of recombinant human Flt3 (564 to end residues) D835Y mutant at 1 uM using EAIYAAPFAKKK as substrate measured after 40 mins in presence of [gamma33P]ATP by scintillation counting method relative to control
# [19] = molecular target: G protein-coupled receptor kinase 3 (Homo sapiens) (UniProt P35626); test: Inhibition of recombinant full-length human GRK3 at 1 uM using casein as substrate measured after 40 mins in presence of [gamma33P]ATP by scintillation counting method relative to control
# [20] = molecular target: Serine/threonine-protein kinase ICK (Homo sapiens) (UniProt Q9UPZ9); test: Inhibition of recombinant human ICK (1 to 312 residues) at 1 uM using RRRFRPASPLRGPPK as substrate measured after 40 mins in presence of [gamma33P]ATP by scintillation counting method relative to control
# [21] = molecular target: Mitogen-activated protein kinase kinase kinase kinase 5 (Homo sapiens) (UniProt Q9Y4K4); test: Inhibition of recombinant full-length human MAP4K5 at 1 uM using MBP as substrate measured after 40 mins in presence of [gamma33P]ATP by scintillation counting method relative to control
# [22] = molecular target: Cyclin-dependent kinase 9 (Homo sapiens) (UniProt P50750); conditions: A549, 0.25 uM
# [23] = molecular target: Cyclin-dependent kinase 9 (Homo sapiens) (UniProt P50750); conditions: A549, 0.25 uM; remark: listed apart in the source
# Cyclin-dependent kinase 9 (Homo sapiens), sequence (P50750 whole entry): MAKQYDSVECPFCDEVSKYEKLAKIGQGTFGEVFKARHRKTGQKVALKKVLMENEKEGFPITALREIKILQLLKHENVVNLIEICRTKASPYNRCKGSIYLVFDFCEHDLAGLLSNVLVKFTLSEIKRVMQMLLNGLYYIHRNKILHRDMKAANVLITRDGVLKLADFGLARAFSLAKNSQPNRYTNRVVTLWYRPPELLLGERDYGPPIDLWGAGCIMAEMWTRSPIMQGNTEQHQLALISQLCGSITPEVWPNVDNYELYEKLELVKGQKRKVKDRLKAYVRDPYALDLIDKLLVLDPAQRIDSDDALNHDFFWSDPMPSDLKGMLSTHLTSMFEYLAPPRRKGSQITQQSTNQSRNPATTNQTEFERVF
# Serine/threonine-protein kinase PLK1 (Homo sapiens), sequence (P53350 whole entry): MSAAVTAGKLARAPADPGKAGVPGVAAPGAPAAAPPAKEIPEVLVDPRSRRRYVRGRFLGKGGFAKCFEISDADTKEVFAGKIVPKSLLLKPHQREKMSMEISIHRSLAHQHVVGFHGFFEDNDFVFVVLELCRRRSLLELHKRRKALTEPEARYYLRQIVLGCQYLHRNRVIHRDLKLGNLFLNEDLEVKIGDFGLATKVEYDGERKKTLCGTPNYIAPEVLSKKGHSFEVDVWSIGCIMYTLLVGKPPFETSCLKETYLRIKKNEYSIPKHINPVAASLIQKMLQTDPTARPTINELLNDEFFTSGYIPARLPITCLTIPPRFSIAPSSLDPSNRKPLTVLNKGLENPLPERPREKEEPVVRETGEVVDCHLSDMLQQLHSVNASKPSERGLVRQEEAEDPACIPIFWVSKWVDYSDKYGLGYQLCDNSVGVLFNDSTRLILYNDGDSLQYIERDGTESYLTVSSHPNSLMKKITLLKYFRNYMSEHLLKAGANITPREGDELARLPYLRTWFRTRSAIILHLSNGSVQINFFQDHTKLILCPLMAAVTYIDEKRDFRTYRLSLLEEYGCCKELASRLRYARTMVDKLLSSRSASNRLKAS
# Eukaryotic translation initiation factor 2-alpha kinase 3 (Homo sapiens), sequence (Q9NZJ5 whole entry): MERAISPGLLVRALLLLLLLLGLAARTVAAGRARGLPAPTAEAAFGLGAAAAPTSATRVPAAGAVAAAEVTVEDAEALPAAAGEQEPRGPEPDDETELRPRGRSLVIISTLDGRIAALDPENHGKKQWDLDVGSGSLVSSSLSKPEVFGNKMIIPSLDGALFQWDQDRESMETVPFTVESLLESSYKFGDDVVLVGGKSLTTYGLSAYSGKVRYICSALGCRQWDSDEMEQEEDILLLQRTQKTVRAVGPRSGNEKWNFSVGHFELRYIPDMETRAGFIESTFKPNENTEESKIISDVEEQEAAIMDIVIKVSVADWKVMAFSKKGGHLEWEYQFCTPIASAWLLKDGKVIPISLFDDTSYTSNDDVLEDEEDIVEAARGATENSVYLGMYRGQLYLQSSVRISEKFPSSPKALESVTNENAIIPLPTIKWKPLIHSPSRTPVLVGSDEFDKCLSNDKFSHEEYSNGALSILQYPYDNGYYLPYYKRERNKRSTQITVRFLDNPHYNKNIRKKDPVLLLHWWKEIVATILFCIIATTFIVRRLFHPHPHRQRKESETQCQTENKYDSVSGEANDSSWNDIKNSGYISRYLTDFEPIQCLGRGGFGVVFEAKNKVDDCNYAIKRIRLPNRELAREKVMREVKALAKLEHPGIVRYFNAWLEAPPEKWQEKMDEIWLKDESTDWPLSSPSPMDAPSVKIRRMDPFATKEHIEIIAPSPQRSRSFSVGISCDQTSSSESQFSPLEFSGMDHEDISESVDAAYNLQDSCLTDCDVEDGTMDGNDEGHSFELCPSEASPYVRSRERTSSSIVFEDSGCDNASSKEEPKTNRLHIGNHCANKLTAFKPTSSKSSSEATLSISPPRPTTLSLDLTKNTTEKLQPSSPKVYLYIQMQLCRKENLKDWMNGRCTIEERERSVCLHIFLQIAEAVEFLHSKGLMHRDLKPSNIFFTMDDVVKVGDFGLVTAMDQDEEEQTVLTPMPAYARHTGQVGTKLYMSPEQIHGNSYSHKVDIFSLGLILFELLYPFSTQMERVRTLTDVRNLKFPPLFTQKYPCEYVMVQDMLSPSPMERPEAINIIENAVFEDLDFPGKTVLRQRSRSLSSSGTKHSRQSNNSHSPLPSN
# Death-associated protein kinase 2 (Homo sapiens), sequence (Q9UIK4 whole entry, looked up): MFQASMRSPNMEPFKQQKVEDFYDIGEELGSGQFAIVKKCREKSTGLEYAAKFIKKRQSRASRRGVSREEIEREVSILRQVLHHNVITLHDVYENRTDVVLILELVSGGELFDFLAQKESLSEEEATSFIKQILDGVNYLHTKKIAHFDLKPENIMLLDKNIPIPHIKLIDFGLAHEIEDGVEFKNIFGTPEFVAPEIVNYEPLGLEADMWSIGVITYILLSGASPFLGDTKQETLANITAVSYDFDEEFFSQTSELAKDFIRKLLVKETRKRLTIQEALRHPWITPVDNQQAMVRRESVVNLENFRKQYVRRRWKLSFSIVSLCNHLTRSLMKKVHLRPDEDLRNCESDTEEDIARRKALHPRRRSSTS
# Receptor tyrosine-protein kinase erbB-4 (Homo sapiens), sequence (Q15303 whole entry, the tested form may be a part): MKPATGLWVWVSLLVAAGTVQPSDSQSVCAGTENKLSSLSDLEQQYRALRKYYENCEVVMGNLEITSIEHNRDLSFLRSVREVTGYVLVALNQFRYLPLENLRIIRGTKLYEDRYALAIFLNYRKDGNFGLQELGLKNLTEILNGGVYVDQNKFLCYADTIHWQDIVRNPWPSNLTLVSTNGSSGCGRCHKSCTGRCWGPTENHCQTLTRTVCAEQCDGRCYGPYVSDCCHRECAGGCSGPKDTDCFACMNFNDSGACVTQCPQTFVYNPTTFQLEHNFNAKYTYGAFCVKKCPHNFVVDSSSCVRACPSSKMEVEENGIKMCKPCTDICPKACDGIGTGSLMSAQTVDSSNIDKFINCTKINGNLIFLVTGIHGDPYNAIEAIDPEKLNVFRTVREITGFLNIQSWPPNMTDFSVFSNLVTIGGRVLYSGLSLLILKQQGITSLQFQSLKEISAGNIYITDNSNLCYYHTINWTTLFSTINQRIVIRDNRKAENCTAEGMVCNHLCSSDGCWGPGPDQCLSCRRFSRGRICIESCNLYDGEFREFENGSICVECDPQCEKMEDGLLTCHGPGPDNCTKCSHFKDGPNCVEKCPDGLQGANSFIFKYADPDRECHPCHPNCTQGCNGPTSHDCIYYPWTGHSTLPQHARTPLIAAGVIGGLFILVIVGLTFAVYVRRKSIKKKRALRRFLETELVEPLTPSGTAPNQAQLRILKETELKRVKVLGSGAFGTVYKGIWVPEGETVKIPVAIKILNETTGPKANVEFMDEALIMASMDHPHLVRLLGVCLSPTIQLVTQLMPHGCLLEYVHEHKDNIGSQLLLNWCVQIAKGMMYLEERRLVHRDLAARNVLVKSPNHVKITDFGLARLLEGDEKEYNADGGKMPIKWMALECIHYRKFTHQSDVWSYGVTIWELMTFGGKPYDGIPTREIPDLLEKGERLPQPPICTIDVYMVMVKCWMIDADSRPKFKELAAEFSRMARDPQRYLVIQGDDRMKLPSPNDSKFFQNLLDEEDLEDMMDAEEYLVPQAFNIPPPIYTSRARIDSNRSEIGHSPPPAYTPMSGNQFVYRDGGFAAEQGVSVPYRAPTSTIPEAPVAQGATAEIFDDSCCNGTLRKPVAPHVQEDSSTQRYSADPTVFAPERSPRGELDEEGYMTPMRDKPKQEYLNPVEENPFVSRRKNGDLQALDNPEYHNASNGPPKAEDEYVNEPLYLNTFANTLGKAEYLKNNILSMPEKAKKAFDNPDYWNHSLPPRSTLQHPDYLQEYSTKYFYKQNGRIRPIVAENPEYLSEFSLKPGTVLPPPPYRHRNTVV
# Mast/stem cell growth factor receptor Kit (Homo sapiens), sequence (P10721 whole entry): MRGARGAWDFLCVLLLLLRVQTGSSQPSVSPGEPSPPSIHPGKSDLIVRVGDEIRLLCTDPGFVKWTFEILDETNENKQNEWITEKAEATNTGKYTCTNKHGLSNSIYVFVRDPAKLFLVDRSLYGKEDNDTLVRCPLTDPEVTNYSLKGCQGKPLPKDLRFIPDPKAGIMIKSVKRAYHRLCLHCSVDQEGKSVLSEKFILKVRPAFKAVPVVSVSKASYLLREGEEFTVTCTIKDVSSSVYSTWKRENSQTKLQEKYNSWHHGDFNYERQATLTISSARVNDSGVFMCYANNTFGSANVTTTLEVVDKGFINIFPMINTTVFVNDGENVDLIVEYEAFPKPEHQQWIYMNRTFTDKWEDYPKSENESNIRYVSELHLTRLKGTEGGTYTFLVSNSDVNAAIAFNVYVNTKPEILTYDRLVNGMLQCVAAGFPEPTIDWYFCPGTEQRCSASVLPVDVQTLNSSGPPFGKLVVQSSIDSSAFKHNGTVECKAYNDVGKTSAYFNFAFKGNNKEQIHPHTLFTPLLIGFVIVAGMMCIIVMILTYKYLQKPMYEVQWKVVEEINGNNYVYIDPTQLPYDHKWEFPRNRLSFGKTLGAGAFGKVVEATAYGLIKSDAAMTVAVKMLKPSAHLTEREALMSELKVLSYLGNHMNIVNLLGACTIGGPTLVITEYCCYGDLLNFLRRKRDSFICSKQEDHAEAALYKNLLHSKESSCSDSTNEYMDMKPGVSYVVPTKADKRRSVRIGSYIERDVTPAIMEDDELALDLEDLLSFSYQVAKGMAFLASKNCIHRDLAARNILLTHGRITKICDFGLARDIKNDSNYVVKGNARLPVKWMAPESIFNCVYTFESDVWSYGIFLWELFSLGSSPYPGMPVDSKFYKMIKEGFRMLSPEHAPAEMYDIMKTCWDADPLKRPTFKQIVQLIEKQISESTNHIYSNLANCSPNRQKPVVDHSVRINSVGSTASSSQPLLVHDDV
# Mast/stem cell growth factor receptor Kit (Homo sapiens), P10721 [V654A], sequence (P10721 whole entry V654A): as the sequence (P10721 whole entry) above, with V654A counted along it
compound,measurement,setting,value
CN(C)C(=O)c1cc2cnc(Nc3ccc(NC(=O)CCCCCCCN=C=S)cc3)nc2n1C1CCCC1,inhibition at 10 µM,[1],76%
same,IC50,[2],1990 nM
same,Activity,[3],0.758%
same,Activity,[4],Active
same,Activity,[5],Active
same,inhibition,[6],95%
same,inhibition,[7],3%
same,inhibition,[8],26%
same,inhibition,[9],6%
same,inhibition,[10],5%
same,inhibition,[11],68%
same,inhibition,[12],11%
same,inhibition,[13],-8%
same,inhibition,[14],17%
same,inhibition,[15],24%
same,inhibition,[16],86%
same,inhibition,[17],-2%
same,inhibition,[18],72%
same,inhibition,[19],3%
same,inhibition,[20],38%
same,inhibition,[21],75%
same,inhibition,[22],Active
same,inhibition,[23],Active
